# According to ChEMBL document CHEMBL2176894, “Cyanobacterial peptides as a prototype for the design of potent β-secretase inhibitors and the development of selective chemical probes for other aspartic proteases” (J Med Chem, 2012):
# Active and inactive are the calls of the source. No cut-off for these calls is given here. Starred links: 1 amine or outer side, 2 acyl side, 3 side chain; linkers in the order of their positions; H or OH if unused. Non-standard residues stand in square brackets, D forms with d. Residues, ends and D or L forms follow the SMILES beside them. Ahppa(3S,4S) = O=C(C[C@H](O)[C@H](Cc1ccccc1)N[*:1])[*:2]; dNMeF = CN[C@H](Cc1ccccc1)C(=O)O; NMeQ = CN[C@@H](CCC(N)=O)C(=O)O; Lac = C[C@H](O)C(=O)O
# Key:
# Cathepsin E = molecular target: T1, Cathepsin E (Homo sapiens, UniProt P14091); assay: Inhibition of cathepsin E by fluorescence assay
# T1 sequence (P14091 whole entry): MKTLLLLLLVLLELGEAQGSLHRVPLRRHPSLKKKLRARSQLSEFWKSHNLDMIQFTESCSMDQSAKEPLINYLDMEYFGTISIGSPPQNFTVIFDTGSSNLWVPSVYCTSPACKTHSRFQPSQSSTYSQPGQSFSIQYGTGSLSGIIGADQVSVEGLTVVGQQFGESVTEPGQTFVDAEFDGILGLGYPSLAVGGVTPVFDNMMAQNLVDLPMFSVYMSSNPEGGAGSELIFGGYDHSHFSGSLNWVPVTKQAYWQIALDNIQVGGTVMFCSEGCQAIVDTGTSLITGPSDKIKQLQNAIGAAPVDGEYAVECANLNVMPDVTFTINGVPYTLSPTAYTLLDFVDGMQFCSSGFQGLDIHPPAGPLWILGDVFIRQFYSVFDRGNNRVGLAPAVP
# Cathepsin D = Cathepsin D (Homo sapiens, UniProt P07339); assay: Inhibition of cathepsin D by fluorescence assay
# Beta-secretase 1 [1] = molecular target: T2, Beta-secretase 1 (Homo sapiens, UniProt P56817); assay: Inhibition of BACE1 by fluorescence assay
# Beta-secretase 1 [2] = molecular target: T2, Beta-secretase 1; conditions: H4, at 10 µM
# H4 = assay: Inhibition of Alpha secretase expressed in human H4 cells assessed as reduction in C83 levels at 10 uM incubated for 16 hrs by immunoblot; type: cell-based
# Outline: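 H4 cells (3 × 10⁵/well) adhered 4−6 h in DMEM/10% FCS at 37 °C, then were switched to serum-free Ultraculture containing compound at 10 μM final for 16 h. Cells were lysed in NP40/deoxycholate buffer, and protein was equalized by BCA. Lysates were run on 10−20% tricine gels and immunoblotted with antibody to the APP C-terminal 20 residues (1:2000); C99 and C83 were imaged on an infrared system.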
# [3] = molecular target: T3, Gamma-secretase (Homo sapiens) (UniProt Q96BI3+Q9NZ42+Q8WW43+P49768+Q92542+P49810); assay: Inhibition of gamma secretase expressed in human H4 cells expressing BRI-C99 fusion protein assessed as C99 fragment accumulation fragment at 10 uM incubated for 16 hrs in by immunoblot; type: cell-based
# Outline: (§1)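 H4 cells overexpressing Bri-C99 (400000/well) were kept in Opti-MEM with 1% serum and treated 16 h with test compound (10 μM), LY411575 (100 nM) or BACE1 inhibitor IV (1 μM). Cells were lysed in TBS/1% Triton X-100 and run on a 12% bis-tris gel. Blots were probed with CT-20 antibody for furin-generated C99 and read on an infrared imager.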
# [4] = molecular target: T3, Gamma-secretase (Homo sapiens); assay: Inhibition of gamma secretase expressed in human H4 cells assessed as reduction in C83 levels at 10 uM incubated for 16 hrs by immunoblot; type: cell-based
# [5] = molecular target: T3, Gamma-secretase (Homo sapiens); assay: Inhibition of gamma secretase expressed in human H4 cells expressing BRI-C99 fusion protein assessed as C99 fragment accumulation fragment at 100 nM incubated for 16 hrs in by immunoblot; type: cell-based; outline: as §1
# [6] = molecular target: T3, Gamma-secretase (Homo sapiens); assay: Inhibition of gamma secretase expressed in human H4 cells assessed as reduction in CTF levels at 10 uM incubated for 16 hrs by immunoblot; type: cell-based
# Cathepsin D, sequence (P07339 65-162 limits assumed): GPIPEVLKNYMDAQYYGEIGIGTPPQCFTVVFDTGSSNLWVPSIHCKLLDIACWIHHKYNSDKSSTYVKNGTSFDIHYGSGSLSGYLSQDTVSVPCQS
# Cathepsin D, sequence (P07339 169-412 limits assumed): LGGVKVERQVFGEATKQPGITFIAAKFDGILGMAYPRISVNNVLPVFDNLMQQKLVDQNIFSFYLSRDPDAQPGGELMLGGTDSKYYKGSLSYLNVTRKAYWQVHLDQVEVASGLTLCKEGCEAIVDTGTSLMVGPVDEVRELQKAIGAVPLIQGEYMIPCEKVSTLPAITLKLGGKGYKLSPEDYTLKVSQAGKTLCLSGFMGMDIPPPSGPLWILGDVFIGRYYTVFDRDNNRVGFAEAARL
# T2 sequence (P56817 whole entry): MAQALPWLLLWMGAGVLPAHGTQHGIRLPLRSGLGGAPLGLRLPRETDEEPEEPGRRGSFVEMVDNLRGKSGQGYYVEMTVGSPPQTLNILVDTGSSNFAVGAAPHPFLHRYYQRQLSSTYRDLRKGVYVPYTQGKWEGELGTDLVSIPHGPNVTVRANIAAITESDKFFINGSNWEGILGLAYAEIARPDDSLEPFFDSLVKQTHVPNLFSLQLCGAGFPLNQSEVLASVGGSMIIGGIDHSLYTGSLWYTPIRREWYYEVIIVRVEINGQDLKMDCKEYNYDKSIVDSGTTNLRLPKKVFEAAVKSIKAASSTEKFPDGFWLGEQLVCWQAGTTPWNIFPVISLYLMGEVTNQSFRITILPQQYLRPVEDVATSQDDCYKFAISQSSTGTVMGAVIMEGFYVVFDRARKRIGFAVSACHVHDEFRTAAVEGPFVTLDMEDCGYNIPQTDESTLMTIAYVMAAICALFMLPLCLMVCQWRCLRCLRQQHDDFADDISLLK
Structure (SMILES),IC50 (Cathepsin E) [nM],IC50 (Cathepsin D) [nM],inhibition [3],also measured
COC(=O)[C@@H]1CCCN1C(=O)[C@@H](Cc1ccccc1)N(C)C(=O)[C@@H](C)NC(=O)[C@H](CC(C)C)NC(=O)C[C@H](O)[C@H](Cc1ccccc1)NC(=O)[C@H](CCC(N)=O)N(C)C(=O)[C@@H](NC(=O)[C@H](C)O)C(C)C,1450,–,–,–
COC(=O)[C@@H]1CCCN1C(=O)[C@@H](Cc1ccccc1)N(C)C(=O)[C@H](C)NC(=O)[C@H](CC(C)C)NC(=O)C[C@H](O)[C@H](Cc1ccccc1)NC(=O)[C@H](CCC(N)=O)N(C)C(=O)[C@@H](NC(=O)OC(C)(C)C)C(C)C,1.92,0.126,–,–
CC(C)C[C@H](NC(=O)C[C@H](O)[C@H](Cc1ccccc1)NC(=O)[C@H](CCC(N)=O)N(C)C(=O)[C@@H](NC(=O)[C@H](C)O)C(C)C)C(=O)N[C@@H](C)C(=O)N(C)[C@H](Cc1ccccc1)C(=O)NC(C)C,51.9,254,–,IC50 (Beta-secretase 1 [1]): 166 nM; inhibition (Beta-secretase 1 [2]): Active
COC(=O)[C@@H]1CCCN1C(=O)[C@@H](Cc1ccccc1)N(C)C(=O)[C@H](C)NC(=O)[C@H](CC(C)C)NC(=O)C[C@H](O)[C@H](Cc1ccccc1)NC(=O)[C@H](CCC(N)=O)N(C)C(=O)[C@@H](N)C(C)C,58.2,17.3,inactive,inhibition (H4): inactive
COC(=O)[C@@H]1CCCN1C(=O)[C@@H](Cc1ccccc1)N(C)C(=O)[C@H](C)NC(=O)[C@H](CC(C)C)NC(=O)C[C@H](O)[C@H](Cc1ccccc1)NC(=O)[C@H](CCC(N)=O)NC(C)=O,77.5,7.81,inactive,–
"CC(C)C[C@H](NC(=O)C[C@H](O)[C@H](Cc1ccccc1)NC(=O)[C@H](CCC(N)=O)N(C)C(=O)[C@@H](NC(=O)[C@H](C)O)C(C)C)C(=O)N[C@@H](C)C(=O)N(C)[C@H](Cc1ccccc1)C(=O)O (H-[Lac]V[NMeQ][Ahppa(3S,4S)]LA[dNMeF]-OH)",20.8,54.1,–,IC50 (Beta-secretase 1 [1]): 73 nM; inhibition (Beta-secretase 1 [2]): Active
C[C@H](NC(=O)[C@@H](O)c1cc(F)cc(F)c1)C(=O)N[C@@H]1C(=O)N(C)c2ccccc2-c2ccccc21,–,–,–,inhibition [4]: Active; inhibition [5]: Active; inhibition [6]: Active
COC(=O)[C@@H]1CCCN1C(=O)[C@@H](Cc1ccccc1)N(C)C(=O)[C@H](C)NC(=O)[C@H](CC(C)C)NC(=O)C[C@H](O)[C@H](Cc1ccccc1)NC(=O)[C@H](CCC(N)=O)N(C)C(=O)[C@@H](NC(=O)[C@H](C)O)C(C)C [listing 1 of 2 here],–,–,inactive,–
COC(=O)[C@@H]1CCCN1C(=O)[C@@H](Cc1ccccc1)N(C)C(=O)[C@H](C)NC(=O)[C@H](CC(C)C)NC(=O)C[C@H](O)[C@H](Cc1ccccc1)NC(=O)[C@H](CCC(N)=O)N(C)C(=O)[C@@H](NC(=O)[C@H](C)O)C(C)C [listing 2 of 2 here],66,–,–,–
